Rows were chosen to be rich in hits. Some 2.3% of all compounds tested hit in one or more screens of this group.
TRPC6 inhibitor: blocks the mouse TRPC6 cation channel. Q61143. 310,000 compounds, 1.1% hits. B-score at 10 µM. AID 2553. HEK293-TRPC6, membrane potential dye, ACh-evoked depolarization; stronger effect = lower value;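 active = B-score under library mean minus 3 SD, initial fluorescence not abnormally high, positive integrated signal ratio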;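 note: B-score derived from integrated fluorescence ratio over the kinetic read; more negative B-score means stronger inhibition of depolarization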
Target sequence (Q61143 whole entry, looked up): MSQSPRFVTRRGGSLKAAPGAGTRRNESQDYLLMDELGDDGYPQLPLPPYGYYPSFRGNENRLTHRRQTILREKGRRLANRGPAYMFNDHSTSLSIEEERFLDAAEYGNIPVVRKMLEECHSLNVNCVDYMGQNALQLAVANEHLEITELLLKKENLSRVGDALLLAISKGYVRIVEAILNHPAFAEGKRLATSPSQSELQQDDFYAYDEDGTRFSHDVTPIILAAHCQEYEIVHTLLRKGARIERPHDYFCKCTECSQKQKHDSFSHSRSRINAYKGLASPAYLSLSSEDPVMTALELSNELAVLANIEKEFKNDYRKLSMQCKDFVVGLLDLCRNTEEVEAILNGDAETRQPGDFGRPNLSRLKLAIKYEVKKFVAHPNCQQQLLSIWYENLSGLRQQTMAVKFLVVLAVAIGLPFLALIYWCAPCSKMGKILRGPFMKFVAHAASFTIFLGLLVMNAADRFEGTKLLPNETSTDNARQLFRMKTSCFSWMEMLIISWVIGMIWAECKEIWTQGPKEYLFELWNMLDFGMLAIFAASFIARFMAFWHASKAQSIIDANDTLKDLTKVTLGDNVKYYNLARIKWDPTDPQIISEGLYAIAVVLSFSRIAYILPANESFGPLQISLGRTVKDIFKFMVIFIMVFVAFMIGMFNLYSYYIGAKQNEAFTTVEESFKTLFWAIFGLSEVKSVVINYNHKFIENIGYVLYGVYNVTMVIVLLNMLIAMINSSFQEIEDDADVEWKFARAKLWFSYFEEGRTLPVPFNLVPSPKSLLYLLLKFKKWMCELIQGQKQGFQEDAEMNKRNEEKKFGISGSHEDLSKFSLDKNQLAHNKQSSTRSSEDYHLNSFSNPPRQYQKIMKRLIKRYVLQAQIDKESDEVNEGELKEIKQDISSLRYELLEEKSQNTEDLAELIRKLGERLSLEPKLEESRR
TRPC4 block: TRPC4 (mouse) channel inhibition. B-score at 10 µM. 300,000 compounds, 0.39% hits. HEK293 TRPC4beta/mu-opioid, DAMGO-evoked Fluo4 calcium flux; stronger effect = lower value;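 active = B-score over 3 SD under the library average, no early fluorescence shift, positive overall ratio signal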
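Signal: kinetic Fluo4 fluorescence imaging of calcium influx. Material: stable TRPC4beta/mu-opioid receptor HEK293 cells. Probe or stimulus: DAMGO in two steps, submaximal then maximal.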
TRPC6 act: activates the mouse TRPC6 cation channel | HEK293-TRPC6 membrane potential dye fluorescence; stronger effect = higher value | B-score at 10 µM | 310,000 compounds, 0.13% hits | AID 2550;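 active = B-score of the integrated fluorescence ratio above library mean plus 3 SD, and starting fluorescence ratio within library mean plus 5 SD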;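 note: higher score means more depolarization so channel activation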
TRPC4 agonist: opens the mouse TRPC4 cation channel. Q9QUQ5. HEK293 TRPC4beta/mu-opioid, Fluo4 calcium fluorescence; stronger effect = higher value. B-score at 10 µM. 310,000 compounds, 0.49% hits. AID 2237;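 active = B-score above 5 SD of library B-scores, and initial fluorescence ratio not above library mean plus 5 SD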;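 note: positive B-score marks a calcium rise read as TRPC4 activation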
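Assay system: HEK293 cells stably co-expressing mouse TRPC4beta and mu-opioid receptor / Timing: Fluo4 dye loading 45 min at room temperature, 110 s recording / Signal: Fluo4 calcium-sensitive dye fluorescence, kinetic, 1 Hz baseline / Read-out: integrated baseline-normalised fluorescence ratio, converted to per-well B score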
TRPC4 potent: allosteric potentiators of mouse TRPC4 channel; 310,000 compounds, 0.42% hits; Q9QUQ5; B-score at 10 µM; AID 2227; HEK293 TRPC4beta/mu-opioid, DAMGO EC20, Fluo-4 Ca2+ flux; stronger effect = higher value;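 active = B-score of calcium response area above 5 SD of library B-scores, with initial fluorescence ratio within 5 SD of library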;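 note: B-score of integrated fluorescence ratio over time as area under calcium response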
Active calls of the source: *; i = inactive.

SMILES	TRPC6 inhibitor	TRPC4 block	TRPC6 act	TRPC4 agonist	TRPC4 potent
CCN1CCN(c2nc3c(c(=O)[nH]c(=O)n3C)n2CCCc2ccccc2)CC1	i	i	i	i	i
CCOC(=O)C1(CC2CCCCO2)CCN(Cc2cccnc2)CC1 (stereo unspecified)	i	i	i	i	i
CCCN(CCC)CCCNC(=O)c1cn(CC)c2ccc(S(=O)(=O)N3CCOCC3)cc2c1=O	i	i	i	45*	i
CC(C)OCCCn1c(=N)c(C(N)=S)cc2c(=O)n3ccccc3nc21	-7.62*	i	i	i	i
CCCn1ncc(CN2CCC(CO)(CC3CCCCO3)CC2)c1C (stereo unspecified)	i	i	i	i	i
CCCOc1ccc(C(=O)NNC(=S)NC(=O)CC)cc1	i	i	i	46*	i
Cc1cccc(-n2cc(-c3ccccc3)c3c(NN4CCOCC4)ncnc32)c1	i	i	i	i	14*
CCCN1CCC(NC(=O)Nc2ccccc2C(=O)OC)CC1	i	i	i	71*	i
CN1CCN(C2=Nc3cc(F)ccc3Cc3ccccc32)CC1	-5.2*	i	i	i	i
O=C(Nc1ccc(F)cc1)Nc1nnc(Cc2ccccc2F)s1	i	i	i	i	i
CC1(C)CC(NC(=O)c2ccncc2)CC(C)(C)N1O	i	i	i	79*	i
Cc1cccc(C(=O)NNC(=S)NC(=O)c2ccccc2)c1	i	i	i	173*	i
Cc1ccc2oc(C(=O)NCC(c3ccco3)N(C)C)c(C)c2c1 (stereo unspecified)	i	-6*	i	i	i
Cc1ccc(C)c(NC(=O)CN(C)C(=O)c2ccc(-c3cccc(C(F)(F)F)c3)o2)c1	i	i	i	i	i
Cc1ccc(-c2nc(CS(=O)CC(=O)NCCCN3CC(C)CC(C)C3)c(C)o2)cc1 (stereo unspecified)	i	i	i	62*	i
O=C(Nc1ccccc1)C1=C[C@H](c2ccccc2)C[C@H](OCc2ccc(CO)cc2)O1	i	i	i	i	12*
OC(CNCCc1ccc(C(F)(F)F)cc1)COc1ccc2ccccc2c1 (stereo unspecified)	i	i	i	i	24*
N#C/C(=C\c1ccc(N2CCOCC2)o1)C(=O)NC1CCCCC1	i	i	i	i	i
Cc1ccc2c(c1)C(c1ccccc1)N(C(=O)c1c(F)cccc1Cl)CC(=O)N2 (stereo unspecified)	i	i	i	i	i
Cc1ccc(C(=O)NNC(=O)c2cccc(C)c2)cc1	i	i	i	i	i
CN1CCc2c(sc3nc(SCC(N)=O)n(-c4ccc(Cl)cc4)c(=O)c23)C1	i	i	i	i	i
COC(=O)c1sccc1NC(=O)CSc1ccccc1N	i	i	i	i	i
CCn1c(N2CCN(S(=O)(=O)c3ccccc3C(F)(F)F)CC2)nc2ccccc21	i	i	i	119*	i
CCN(CC(=O)N1CCCC1)S(=O)(=O)c1ccc(OC)cc1	i	i	i	i	i
N=c1n(CCN2CCOCC2)c2ccccc2n1CC(=O)c1ccc(Cl)c(Cl)c1	i	i	i	i	i
SMILES	TRPC6 inhibitor	TRPC4 block	TRPC6 act	TRPC4 agonist	TRPC4 potent
COc1ccc(C(CNC(=O)/C=C/c2c(Cl)nc3ccccn23)N(C)C)cc1 (stereo unspecified)	i	i	i	249*	i
CN1C(=O)C2(Nc3ccccc3-c3nc4ccccc4n32)c2ccccc21 (stereo unspecified)	i	-6*	i	i	i
CCc1ccc(NC(=O)C2CCN(S(=O)(=O)c3cnc[nH]3)CC2)cc1	i	i	i	i	i
CCCCNC(=O)CCC(=O)Nc1ccc2nc(N3CCCCC3)cc(C)c2c1	i	i	i	i	i
COCCN1CCN(c2c(C)c(C)nc3cc(-c4cccc(OC)c4)nn23)CC1	i	i	i	48*	i
COc1ccc(-c2noc(N3CCC(C(=O)NCCCN4CCCC(C)C4)CC3)n2)cc1 (stereo unspecified)	i	i	i	i	10*
Cc1ccc(C(=O)NCCC(=O)N2CCCC2)cc1	i	i	i	i	i
O=C(CCC1CCCC1)c1c(O)c2ccccc2oc1=O	i	i	i	193*	i
CC(C)c1ccc2c(c1)C(N1CCNCC1)Cc1ccc(F)cc1S2 (stereo unspecified)	i	i	i	i	i
COc1cc(/C=C2\SC(=O)N(c3ccccc3Cl)C2=O)cc([N+](=O)[O-])c1O	i	-9*	i	i	i
CCOc1cccc(OCCCNCCCOC)c1	i	i	i	i	11*
CCn1cc(CN2CCN(Cc3ccccc3)C(CCO)C2)c2ccccc21 (stereo unspecified)	i	i	i	58*	i
CCN(CC)CCn1c(NCc2ccco2)nc2ccccc21	i	i	i	i	i
COCCn1c(=O)[nH]c(=O)c2cc(C(=O)c3cc(Cl)ccc3O)cnc21	i	i	i	i	i
COC(=O)C1=C(C)N=c2s/c(=C3\C(=O)Nc4ccccc43)c(=O)n2C1c1ccccc1 (stereo unspecified)	-5.91*	i	i	i	i
CCN1/C(=C\c2ccc3cc(C)ccc3[n+]2CC)Sc2cc(C)c(C)cc21	i	i	i	131*	29*
COC(=O)[C@H](Cc1ccccc1)NC(=O)c1ccc2ccccc2n1	i	i	i	i	16*
COc1ccc(-c2ccc(CNCc3ccccn3)o2)cc1Cl	i	-8*	i	i	i
Cc1ccc(N=CC2=C(O)CC(C)(C)CC2=O)nc1	i	i	i	i	i
O=c1c(C=NCCN2CCNCC2)c(-c2ccccc2)[nH]n1-c1ccc([N+](=O)[O-])cc1	-6.57*	i	i	i	i
Cc1onc(-c2ccccc2)c1C(=O)NC(=S)NNC(=O)c1ccccc1O	i	i	i	247*	i
COc1ccc(S(=O)(=O)N(C)CC(=O)N2CCCC2)cc1OC	i	i	i	i	i
COc1ccc(O)c(C(=O)c2cnc3c(c2)c(=O)[nH]c(=O)n3C)c1	i	-6*	i	i	i
O=C(CN(c1ccccc1)S(=O)(=O)c1ccc(F)cc1)NC1CCCCCC1	i	i	i	i	i
Cn1c(=O)c2sccc2n2c(CCCC(=O)N3CCN(c4ccccn4)CC3)nnc12	i	i	i	i	i
COC(=O)CSc1nc2cc(OC)ccc2n1C	i	i	i	i	i
